According to ChEMBL document CHEMBL1121898, “Potential antiestrogens. Synthesis and evaluation of mammary tumor inhibiting activity of 1,2-dialkyl-1,2-bis(3'-hydroxyphenyl)ethanes” (1981):
“And” between values parts separate entries of the source, which are not always exact repeats. Identical values can stand only once. The source made the active and inactive calls.

Experiments:
Rattus norvegicus [1] = organism: Rattus norvegicus; test: Initial tumor number of DMBA-induced hormone-dependent mammary carcinoma in rats at 4.5 mg; type: functional
Procedure, shortened: (§1)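 DMBA-induced, hormone-dependent mammary adenocarcinoma in SD rats. Rats bearing at least one tumor >140 mm² were placed in groups of ten. Compound was given sc as a single dose (mg/kg) daily Monday–Thursday and a double dose on Friday. Tumors were counted at the start and as new tumors; responses were scored as complete remission (not palpable), partial remission (≥50% reduction), no change or progression. Tumor area and body weight were recorded as % change.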

Rattus norvegicus [2] = organism: Rattus norvegicus; test: Percent change in body weight DMBA-induced hormone-dependent mammary carcinoma tumors in rats at 4.5 mg for 7 days; type: functional
MCF7 [3] = test: Inhibition of estrogen receptor positive MCF-7 cell proliferation as percent treated/control cell number after 10 days at 10e-7 M; type: functional, Homo sapiens
Procedure, shortened: (§2)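 MCF-7 cells were grown in McCoy's 5a medium with fetal bovine serum stripped by DCC (0.5 h, 45 °C). Compounds were dissolved in ethanol (final ≤0.5%) and diluted in complete medium. Cells were seeded at 5×10^4 cells/plate. On day 10, three replicate plates per group were counted by Coulter counter, three counts per plate. Percent T/C = test/control. In a retest, compounds were given at 10^-7 M with 17β-estradiol at 10^-7 or 10^-8 M.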

Rattus norvegicus [4] = organism: Rattus norvegicus; test: Number of DMBA-induced hormone-dependent mammary carcinoma tumors in ovariectomised rats; type: functional
Procedure, shortened: (§3)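 DMBA-induced, hormone-dependent mammary adenocarcinoma in SD rats, with ovariectomy as the treatment. Rats bearing at least one tumor >140 mm² were placed in groups of ten. Tumors were counted at the start and as new tumors. Responses were scored as complete remission, partial remission (≥50% size reduction), no change or progression, with % change in tumor area and body weight.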

MCF7 [5] = test: Inhibition of estrogen receptor positive MCF-7 cell proliferation as percent treated/control cell number after 10 days at 10e-6 M; type: functional, Homo sapiens; procedure, shortened: as §2
MCF7 [6] = test: Inhibition of estrogen receptor positive MCF-7 cell proliferation as cell number after 10 days at 10e-9 M; type: functional, Homo sapiens; procedure, shortened: as §2
MCF7 [7] = test: (§4) Inhibition of estrogen receptor positive MCF-7 cell proliferation as cell number after 10 days at 10e-7 M; type: functional, Homo sapiens; procedure, shortened: as §2
MCF7 [8] = test: Inhibition of estrogen receptor positive MCF-7 cell proliferation as cell number after 10 days at 10e-7 M and 10e-8 M 17-beta-estradiol; type: functional, Homo sapiens; procedure, shortened: as §2
MCF7 [9] = test: Inhibition of estrogen receptor positive MCF-7 cell proliferation as percent treated/control cell number after 10 days at 10e-7 M and 10e-8 M 17-beta-estradiol; type: functional, Homo sapiens; procedure, shortened: as §2
MCF7 [10] = test: as §4; type: functional, Homo sapiens; procedure, shortened: as §2; remark: listed apart in the source
MCF7 [11] = test: Inhibition of estrogen receptor positive MCF-7 cell proliferation as percent treated/control cell number after 10 days at 10e-7 M with 10e-7 M 17-beta-estradiol; type: functional, Homo sapiens; procedure, shortened: as §2
Rattus norvegicus [12] = organism: Rattus norvegicus; test: Partial remission of DMBA-induced hormone-dependent mammary carcinoma tumors in rats at 4.5 mg; type: functional; procedure, shortened: as §1
MCF7 [13] = test: Inhibition of estrogen receptor positive MCF-7 cell proliferation as percent treated/control cell number after 10 days at 10e-8 M; type: functional, Homo sapiens; procedure, shortened: as §2
MCF7 [14] = test: Inhibition of estrogen receptor positive MCF-7 cell proliferation as percent treated/control cell number after 10 days at 10e-9 M; type: functional, Homo sapiens; procedure, shortened: as §2
Rattus norvegicus [15] = organism: Rattus norvegicus; test: Progression of DMBA-induced hormone-dependent mammary carcinoma tumors in ovariectomised rats; type: functional; procedure, shortened: as §3
MCF7 [16] = test: Inhibition of estrogen receptor positive MCF-7 cell proliferation as cell number after 10 days at 10e-8 M; type: functional, Homo sapiens; procedure, shortened: as §2
[17] = target: T1, Estrogen receptor (Mus musculus) (UniProt O08537+P19785); test: Estrogenic activity in uterotrophic test in mice at 0 ug; type: functional
T1 sequence (O08537 whole entry, looked up): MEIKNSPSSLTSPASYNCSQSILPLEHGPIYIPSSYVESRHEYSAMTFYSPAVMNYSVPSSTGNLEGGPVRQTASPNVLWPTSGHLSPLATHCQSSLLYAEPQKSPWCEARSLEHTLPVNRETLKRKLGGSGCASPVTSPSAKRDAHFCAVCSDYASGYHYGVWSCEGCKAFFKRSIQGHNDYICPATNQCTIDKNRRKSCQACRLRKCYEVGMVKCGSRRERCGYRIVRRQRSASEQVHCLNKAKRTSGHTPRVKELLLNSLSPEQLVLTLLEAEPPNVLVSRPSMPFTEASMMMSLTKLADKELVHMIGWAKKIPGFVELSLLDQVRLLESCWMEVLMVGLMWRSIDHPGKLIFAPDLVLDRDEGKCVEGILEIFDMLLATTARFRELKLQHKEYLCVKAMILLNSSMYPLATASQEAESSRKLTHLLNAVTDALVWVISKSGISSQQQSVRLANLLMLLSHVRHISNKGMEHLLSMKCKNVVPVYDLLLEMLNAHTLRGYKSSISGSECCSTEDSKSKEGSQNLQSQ
T1 sequence (P19785 whole entry, looked up): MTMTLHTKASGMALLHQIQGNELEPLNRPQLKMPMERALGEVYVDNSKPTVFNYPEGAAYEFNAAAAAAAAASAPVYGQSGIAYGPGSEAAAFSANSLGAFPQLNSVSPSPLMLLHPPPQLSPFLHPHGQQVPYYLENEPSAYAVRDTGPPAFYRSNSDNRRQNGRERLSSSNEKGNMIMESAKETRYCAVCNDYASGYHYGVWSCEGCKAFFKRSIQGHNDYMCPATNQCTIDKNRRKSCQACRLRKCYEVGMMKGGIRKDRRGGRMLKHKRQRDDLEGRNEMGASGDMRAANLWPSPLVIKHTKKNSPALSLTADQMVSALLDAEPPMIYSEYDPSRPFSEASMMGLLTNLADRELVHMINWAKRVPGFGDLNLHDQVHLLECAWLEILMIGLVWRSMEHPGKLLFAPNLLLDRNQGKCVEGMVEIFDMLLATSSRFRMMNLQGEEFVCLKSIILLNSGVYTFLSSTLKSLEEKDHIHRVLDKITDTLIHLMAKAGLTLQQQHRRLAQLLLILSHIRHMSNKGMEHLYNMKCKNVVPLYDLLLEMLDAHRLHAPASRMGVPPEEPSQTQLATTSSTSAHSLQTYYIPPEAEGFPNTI
Procedure, shortened: (§5)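 Uterine growth stimulation in immature female NMRI mice, 20 days old (14.5 ± 1.2 g), 10 per group. Test compound in 0.1 mL olive oil was given sc daily for 3 days. Uteri were excised 24 h after the final injection and weighed. Effect is reported as mean ± SD.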

Mus musculus = organism: Mus musculus; test: Vaginal cornification test in mice at 0 ug; predominant cellular component leucocytes (diestrus); type: functional, organism-based
Procedure, shortened: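 Female NMRI mice (~15 g) were ovariectomized; castration was confirmed at 10 days by leucocyte smears. Mice were primed with estradiol 3-benzoate 0.2 μg, and only responders showing estrus were kept. Groups of three received sc test compound in 0.1 mL olive oil daily for 3 days. Saline vaginal smears were taken 6, 24, 30, 48 and 54 h after the last dose and scored by Allen-Doisy.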

MCF7 [18] = test: Inhibition of estrogen receptor positive MCF-7 cell proliferation as cell number after 10 days at 10e-6 M; type: functional, Homo sapiens; procedure, shortened: as §2
Rattus norvegicus [19] = organism: Rattus norvegicus; test: Final number of DMBA-induced hormone-dependent mammary carcinoma tumors in rats at 4.5 mg; type: functional
Procedure, shortened: (§6)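 Sprague-Dawley rats carrying DMBA-induced, hormone-dependent mammary adenocarcinoma, at least one tumor >140 mm², were placed in groups of ten. Compounds were given sc, with doses in mg/kg: a single daily dose Monday to Thursday and a double dose on Friday. Ovariectomy served as a comparator group. New tumors arising during the test were counted.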

Rattus norvegicus [20] = organism: Rattus norvegicus; test: Final number of DMBA-induced hormone-dependent mammary carcinoma tumors in rats at 9 mg; type: functional; procedure, shortened: as §6
[21] = system: Estrogen receptor (Bos taurus); test: Displacement of [3H]estradiol from calf estrogen receptor
[22] = target: T1, Estrogen receptor (Mus musculus); test: Antiestrogenic activity in uterotrophic test in mice at 50 ug (experiment 2); type: functional
Procedure, shortened: (§7)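 Immature female NMRI mice, 20 days old (14.5 ± 1.2 g), randomly grouped 10 per group. Each received a daily sc injection for 3 days of 0.1 mL olive oil solution containing test compound, together with estrone to stimulate uterine growth. Uteri were removed 24 h after the last injection and weighed. Results are reported as % inhibition of the estrone-stimulated uterine weight gain, mean ± SD.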

Rattus norvegicus [23] = organism: Rattus norvegicus; test: Progression of DMBA-induced hormone-dependent mammary carcinoma tumors in rats at 2 mg; type: functional
Rattus norvegicus [24] = organism: Rattus norvegicus; test: Partial remission of DMBA-induced hormone-dependent mammary carcinoma tumors in rats at 1 mg; type: functional; procedure, shortened: as §1
[25] = target: T1, Estrogen receptor (Mus musculus); test: Estrogenic activity in uterotrophic test in mice at 8 ug (experiment 1); type: functional
Procedure, shortened: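 Immature (20-day-old) female NMRI mice, 14.5 ± 1.2 g, randomized into groups of 10. Given the test compound sc daily for 3 days in 0.1 mL olive oil. Uteri removed 24 h after the last injection; uterine weight taken as the read-out, means ± SD. Dose in μg.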

[26] = target: T1, Estrogen receptor (Mus musculus); test: Antiestrogenic activity in uterotrophic test in mice at 0 ug (experiment 2); type: functional; procedure, shortened: as §7
Rattus norvegicus [27] = organism: Rattus norvegicus; test: Complete remission of DMBA-induced hormone-dependent mammary carcinoma tumors in rats at 1 mg; type: functional
Procedure, shortened: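 Female SD rats bearing DMBA-induced, hormone-dependent mammary adenocarcinoma, with at least one tumor >140 mm², were grouped in tens. Dosing was sc per kg body weight: a single dose daily Monday–Thursday and a double dose Friday. Ovariectomy served as the comparison arm. Complete remission was defined as a tumor no longer palpable. Body weight and tumor area changes were also recorded.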

[28] = target: T1, Estrogen receptor (Mus musculus); test: Estrogenic activity in uterotrophic test in mice at 24 ug (experiment 2); type: functional; procedure, shortened: as §5
Rattus norvegicus [29] = organism: Rattus norvegicus; test: Partial remission of DMBA-induced hormone-dependent mammary carcinoma tumors in rats at 2 mg; type: functional; procedure, shortened: as §1
Rattus norvegicus [30] = organism: Rattus norvegicus; test: Percent unchanged tumor size of DMBA-induced hormone-dependent mammary carcinoma tumors in rats at 1 mg; type: functional

SMILES	T/C (MCF7 [3])	T/C (MCF7 [5]) [%]	Cell number (MCF7 [6])	Cell number (MCF7 [7])	Cell number (MCF7 [8])	T/C (MCF7 [9]) [%]	Cell number (MCF7 [10])	T/C (MCF7 [11]) [%]	T/C (MCF7 [13]) [%]	T/C (MCF7 [14]) [%]	Cell number (MCF7 [16])	Activity (Mus musculus)	Cell number (MCF7 [18])	Ka [21] [M⁻¹]	other results
CCCC(c1cccc(O)c1)C(CCC)c1cccc(O)c1 (stereo not given)	66% and 68%	53	30700	4300	6100	93	29700	84	78	71	34300	inactive	23300	9.1e+07	No. of tumors (Rattus norvegicus [1]): 16; Change (Rattus norvegicus [2]): -1.1%; No. of tumors (Rattus norvegicus [4]): 2; Tumors (Rattus norvegicus [12]): 14%; Tumors (Rattus norvegicus [15]): 0%; Effect [17]: 11.4; No. of tumors (Rattus norvegicus [19]): 6; No. of tumors (Rattus norvegicus [20]): 1
CCC(c1cccc(O)c1)C(CC)c1cccc(O)c1 (stereo in doubt; 20)	70% and 63%	27	32100	4700	5100	78	27700	84	64	73	27900	inactive	11900	2e+08	Effect [22]: 28.3; Tumors (Rattus norvegicus [23]): 21%; Tumors (Rattus norvegicus [24]): 15%; Effect [25]: 14.4; Effect [26]: 10; Tumors (Rattus norvegicus [27]): 21%; Effect [28]: 18.5; Tumors (Rattus norvegicus [29]): 30%; Tumors (Rattus norvegicus [30]): 35%
